Sampled rows, rich in hits. Any-hit rate of the full collection: about 3.3%.
PRMT1 FP inh – PRMT1 methyltransferase inhibitors, primary screen, biochemical, fluorescence polarization; inhibition, % at 2.79 µM; AID 652257, 2013; actives 1.3% (n = 370,000); recombinant PRMT1, activity-based probe fluorescence polarization;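 active = inhibition above about 21% made by adding two undisclosed values, limit read from the data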
Target sequence (Q99873 whole entry, looked up): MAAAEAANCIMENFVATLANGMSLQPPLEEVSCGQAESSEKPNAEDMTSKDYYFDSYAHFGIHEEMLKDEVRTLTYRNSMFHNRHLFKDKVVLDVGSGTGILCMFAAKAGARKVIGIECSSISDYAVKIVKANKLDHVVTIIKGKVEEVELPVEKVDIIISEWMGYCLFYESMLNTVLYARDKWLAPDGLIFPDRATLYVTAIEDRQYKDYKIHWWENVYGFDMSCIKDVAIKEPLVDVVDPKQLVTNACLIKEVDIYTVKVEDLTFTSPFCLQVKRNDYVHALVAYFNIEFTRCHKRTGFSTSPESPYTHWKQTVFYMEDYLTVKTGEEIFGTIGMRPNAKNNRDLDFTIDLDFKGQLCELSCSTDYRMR
rCAG binder – binders of r(CAG) RNA repeats, primary screen, biochemical, fluorescence | r(CAG) RNA repeat, TO-PRO-1 dye displacement fluorescence | inhibition, % at 3 µM | actives 1.3% (n = 370,000) | AID 651821, 2012;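 active = inhibition above the plate cutoff, the mean of all test compounds on that plate plus 3 SD, cut at about 35% in these data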;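 note: 0% = DMSO alone and 100% = 100 µM mitoxantrone as full dye displacement; higher means more dye released from RNA so lower well fluorescence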
ABHD4 inh – ABHD4 inhibitors, primary screen, biochemical, fluorescence polarization, mouse; (Lyso)-N-acylphosphatidylethanolamine lipase (Mus musculus), Q8VD66; purified mABHD4, FP-Rh probe fluorescence polarization; inhibition, % at 8.92 µM; actives 0.54% (n = 370,000);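 active = inhibition exceeding the mean over every tested compound plus 3 SD, cut at about 30% in these data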;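 note: 0% = plate median of compound wells and 100% = S159A mutant with DMSO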
Target sequence (Q8VD66 whole entry, looked up): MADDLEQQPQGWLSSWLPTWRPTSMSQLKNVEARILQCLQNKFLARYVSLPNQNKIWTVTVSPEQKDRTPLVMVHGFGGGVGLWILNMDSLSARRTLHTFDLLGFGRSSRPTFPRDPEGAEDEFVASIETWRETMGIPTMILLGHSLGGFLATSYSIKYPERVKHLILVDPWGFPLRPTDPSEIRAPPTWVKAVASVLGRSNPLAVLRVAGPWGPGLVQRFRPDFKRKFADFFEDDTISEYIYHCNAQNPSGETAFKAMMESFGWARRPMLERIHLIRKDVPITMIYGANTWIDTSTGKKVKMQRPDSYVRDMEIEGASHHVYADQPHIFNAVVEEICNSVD
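Assay system: Wild-type mouse ABHD4 protein | Medium: HEPES pH 7.0 buffer, 150 mM NaCl, 0.01% Pluronic F-127 | Incubation: Enzyme–compound pre-incubation 45 min, then probe 60 min, both 25 °C | Technique: Fluorescence polarization with parallel and perpendicular emission, 525/598 nm | Evaluation: % inhibition of FP-Rh probe binding versus controls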
SIAE primary – human SIAE inhibitors, primary screen, biochemical, fluorescence polarization, FP-Rh probe, 1536-well HTS; inhibition, % at 9.66 µM; actives 0.69% (n = 370,000); SIAE FP-Rh probe binding;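 active = inhibition above a cutoff: mean of compounds within the control limits plus 3 SD of those, cut at about 17% in these data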;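 note: 0% = plate median of compound wells and 100% = probe without SIAE protein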
HTRA1 inhibitor – HTRA1 serine protease inhibitors, primary screen, biochemical, fluorescence polarization, HTS | Q92743 | actives 0.5% (n = 340,000) | recombinant HTRA1, FP-rhodamine activity-based probe | inhibition, % at 5.96 µM; in the data active = inhibition above about 36%;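 note: 0% = enzyme with DMSO and 100% = wells lacking enzyme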
rCAG binder conf – small molecules binding CAG repeat RNA – biochemical, fluorescence, confirmation; shares compounds with rCAG binder; r(CAG) RNA repeat, TO-PRO-1 dye displacement fluorescence; inhibition, % at 3 µM; actives 70% (n = 4,300); AID 652065, 2013;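 active = inhibition above a per-plate cutoff, the mean inhibition of sample wells plus 3 SD, cut at about 35% in these data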;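 note: loss of TO-PRO-1 fluorescence as compound displaces dye from 1x1 AA loop RNA; 0% = DMSO only wells and 100% = 100 µM mitoxantrone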
dCAG dye counter – displacement of TO-PRO-1 from CAG DNA duplex, counter-screen for rCAG RNA repeat binder project, biochemical, fluorescence, TO-PRO-1 dye, d(CAG) DNA oligo. shares compounds with rCAG binder. d(CAG) DNA oligo TO-PRO-1 dye displacement. inhibition, % at 3 µM. actives 94% (n = 4,300). AID 652068, 2013;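 active = inhibition above its plate's cutoff, the mean test-well inhibition plus 3 SD, cut at about 4.8% in these data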;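 note: 0% = DNA dye mix with DMSO and 100% = 100 µM mitoxantrone; hits displace the dye from DNA and so lower well fluorescence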
DNA CAG DR – inhibitors of DNA CAG/GTC TO-PRO-1 complex, dose response, counter-screen for rCAG RNA repeat binder project, biochemical, fluorescence, TO-PRO-1 dye; shares compounds with rCAG binder; DNA CAG/GTC duplex TO-PRO-1 dye displacement fluorescence; IC50, µM; actives 20% (n = 250); AID 686960, 2013; in the data active = IC50 below about 10 µM
The depositor's hits bear a star; i = inactive; · = no result given.

SMILES | PRMT1 FP inh | rCAG binder | ABHD4 inh | SIAE primary | HTRA1 inhibitor | rCAG binder conf | dCAG dye counter | others
O=C(CSc1ccc([N+](=O)[O-])cc1)Nc1cccc(S(=O)(=O)Nc2ccccc2F)c1 | 15.2 | 49.9* | -24.1 | -9.1 | -21.6 | 37.1* | 12.6*
CCCCOc1ccc(C(=O)n2ccc3ccc(-c4ccc5ccn(Cc6cccc(C(=O)OC)c6)c5c4)cc32)cc1 | 2.2 | 16.6 | -14.2 | -9.3 | · | · | ·
CCN(CC)S(=O)(=O)c1ccc(S(=O)(=O)Nc2ccc3c(c2)oc2ccccc23)cc1 | -2.5 | 56.5* | -93.8 | -105.7 | -80.6 | 51.3* | 18.1*
O=C(Nc1ccc(S(=O)(=O)Nc2nccs2)cc1)c1ccc(F)c(S(=O)(=O)N2CCOCC2)c1 | 0.9 | 45.0* | -5.8 | -10.1 | -2.6 | 37.2* | 16.4*
O=S(=O)(Nc1ccc(N=Nc2ccccc2)cc1)c1ccccc1 | -1.5 | 31.3 | -33.0 | 8.4 | -6.2 | · | ·
CC1(C(=O)NS(=O)(=O)Cc2cccc(Cl)c2)CCN1C(=O)Cc1ccc(-c2ccccc2)cc1 (stereo unspecified) | -4.1 | 72.1* | -4.4 | 8.1 | · | 70.0* | 29.4* | DNA CAG DR=i
CC(C)c1cc(C(=O)N2CCCC(N3CCN(c4ccc(F)cc4)CC3)C2)no1 (stereo unspecified) | -0.9 | -2.9 | -5.1 | 1.1 | 4.9 | · | ·
O=C(COc1ccccc1)N=C1SC2CS(=O)(=O)CC2N1c1ccc(F)cc1F (stereo unspecified) | -6.3 | 2.7 | -5.8 | 1.3 | 7.1 | · | ·
CC(C)CCCCCCCCc1cccc(O)c1C(=O)O | 2.0 | 89.4* | -70.0 | -3.1 | · | 86.5* | 52.0*
CCN(CC)c1ccc(NC(=O)CSc2nc3ccccc3c(=O)n2-c2ccc(C)cc2)cc1 | -3.0 | 12.8 | 9.2 | 7.9 | · | · | ·
CC(C)(C)c1ccc(S(=O)(=O)N2CCCC2C(=O)N2CCc3ccccc3C2)cc1 (stereo unspecified) | -3.2 | 2.0 | -2.2 | -1.0 | · | · | ·
CC(=O)c1sc2nc(CSc3nnnn3-c3ccccc3)[nH]c(=O)c2c1C | -1.6 | 38.9* | -4.6 | -12.8 | 5.0 | 49.4* | 29.0*
O=c1c2cc(N3CCOCC3)ccc2[nH]c(=S)n1Cc1ccc(Cl)cc1 | 1.4 | 6.8 | 7.3 | 0.4 | 3.7 | · | ·
O=C(NNC(=O)c1cc2ccccc2cc1O)Nc1ccccc1F | 3.0 | 40.6* | 17.6 | 5.0 | 21.9 | 21.6 | 7.2*
COC(=O)[C@]12C[C@H](CC(=O)N3CCCCC3)C(=O)N(Cc3ccco3)C1=C[C@H](C(C)(C)C)O[C@@H]2C | -5.8 | -4.2 | 6.6 | -2.6 | · | · | ·
O=[N+]([O-])c1cccc(S(=O)(=O)Nc2nc3ccccc3nc2Nc2cccc(S(=O)(=O)N3CCCCC3)c2)c1 | -0.7 | 52.3* | 21.5 | -29.5 | -6.2 | 94.7* | 85.6*
COC(=O)c1ccc2nc(C3CCCCC3)c(Cc3ccccc3C(F)(F)F)n2c1 | -2.3 | 1.8 | -10.3 | 4.8 | · | · | ·
CC(C)CNC(=O)CC1Nc2ccccc2NC1=O (stereo unspecified) | · | · | · | · | 4.4 | · | ·
CCOC(=O)c1ccc(CC(=O)c2oc3cc(O)ccc3c2C)o1 | 3.9 | 15.5 | 1.9 | -6.3 | -3.6 | · | ·
O=C(CNc1ccc(F)cc1)c1ccccc1 | -0.5 | -1.0 | 1.6 | 4.5 | -1.2 | · | ·
Cc1cc(Nc2ccc(Cl)cc2)nc(-c2ccccc2O)n1 | 1.2 | 25.4 | 0.9 | 11.8 | -21.4 | · | ·
O=C(CSc1nnc(-c2ccccc2F)n1C1CC1)Nc1cccnc1Cl | 1.2 | -0.8 | -2.8 | -6.8 | 0.2 | · | ·
CCOC(=O)/C=C/C(=O)Nc1ccc(S(=O)(=O)Nc2c(C)cc(C)cc2C)cc1 | -1.0 | 3.7 | -7.0 | -10.3 | -12.9 | · | ·
CC(C)c1ccc(OCC(=O)Nc2cccc(C(=O)Nc3ccccc3C(=O)O)c2)cc1 | 0.7 | 82.3* | -67.7 | -23.8 | -118.8 | 87.7* | 63.2*
COC(=O)c1cc2c(c3c4cc(C)ccc4n(S(=O)(=O)c4ccc(OC)cc4)c13)C(=O)N(Cc1ccccc1)C2 | 3.4 | 15.7 | -6.1 | -4.6 | · | · | ·
SMILES | PRMT1 FP inh | rCAG binder | ABHD4 inh | SIAE primary | HTRA1 inhibitor | rCAG binder conf | dCAG dye counter | others
O=C(COc1ccccc1Cl)Nc1ccccc1C(=O)Nc1cccc(C(=O)O)c1 | 1.9 | 39.6* | -22.4 | -18.7 | -12.2 | 22.9 | 2.3
CN1C2=N[C@@H](c3ccc(Br)cc3)CC(=O)N2/C(=C\c2ccccc2)[C@@H]1c1ccccc1 | 8.0 | · | -5.6 | -1.4 | · | · | ·
O=C(Nc1ccc(S(=O)(=O)Nc2nccs2)cc1)C1=NN(c2ccccc2)C(=O)CC1 | 5.3 | 35.6* | 9.4 | -4.4 | 3.0 | 28.5 | 14.5*
Cc1sc2nc3c(SC(C)C(=O)O)cc(C(=O)c4ccccc4O)cn3c(=O)c2c1C (stereo unspecified) | 2.8 | 76.6* | -28.4 | -25.1 | -47.4 | 84.9* | 61.5*
O=S(=O)(Nc1nccs1)c1ccc(Nc2nnc(-c3ccccc3)c3ccccc23)cc1 | -0.7 | 54.0* | -16.6 | -20.0 | -20.6 | 64.6* | 26.7*
O=S(=O)(N=C(NS(=O)(=O)c1ccc(Cl)cc1)c1ccccc1)c1ccc(Cl)cc1 | 1.9 | 54.9* | 10.1 | -2.2 | -8.9 | 50.5* | 13.2*
O=C(NCCN1CCC(n2c(=O)[nH]c3ccccc32)CC1)c1c(F)cccc1F | 1.5 | -0.5 | 3.0 | -2.1 | · | · | ·
CCc1nc2nc(C)c(NS(=O)(=O)c3ccc(C4CCCCC4)cc3)c(=O)n2[nH]1 | 1.3 | 49.2* | -9.8 | -7.7 | 0.0 | 44.4* | 14.0*
CCCCOCCCNC(=O)C[C@H]1C[C@@]2(C(=O)OC)C(=C[C@H](C(C)C)O[C@@H]2C2CC2)N(Cc2ccc3c(c2)OCO3)C1=O | -3.1 | -1.0 | 1.1 | 2.8 | · | · | ·
CCN(CC)S(=O)(=O)c1ccc(NS(=O)(=O)c2ccc(C)c(C)c2)cc1 | -0.4 | 15.8 | 2.9 | 0.6 | -2.2 | · | ·
Nc1nc(=S)c2ncn([C@@H]3O[C@H](CO)[C@@H](O)[C@H]3O)c2[nH]1 | 7.1 | 2.4 | 1.6 | 3.5 | 2.2 | · | ·
COc1cccc(Nc2nc3ccccc3nc2NS(=O)(=O)c2cccs2)c1 | 2.6 | 73.6* | 18.3 | 3.9 | 2.4 | 87.5* | 59.5*
CC(=O)Nc1ccc(S(=O)(=O)Nc2nc3ccccc3nc2Nc2ccccc2)cc1 | -0.6 | 47.3* | 0.5 | 1.0 | 0.4 | 40.1* | 9.6*
